Data: PubChem BioAssay AID602316 (Southern Research Specialized Biocontainment Screening …, 2012)
The source made the active and inactive calls.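 The calls were made as follows: active = inhibition of at least 30% at any tested concentration; inactive = the rest.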

Target: M18 aspartyl aminopeptidase (Plasmodium falciparum 3D7)
Assay: malaria aspartyl aminopeptidase M18 inhibitors – biochemical, QFRET, H-Glu-NHMec substrate, set 3, selectivity assay for PfM17LAP inhibitor project, dose response (AID 602316)
Details: recombinant PfM18AAP, H-Glu-NHMec fluorogenic cleavage; for inhibition: at 100 µM (top of the series)
Summary of the method: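 System – purified recombinant P. falciparum M18 aspartyl aminopeptidase (PFM18AAP) · Medium – Tris-HCl buffer pH 7.5, 2 mM CoCl2, 0.01% Triton X-100 · Timing – 90 min reaction, room temperature · Technique – NHMec fluorescence at 370/460 nm · Read-out basis – % inhibition and fitted IC50 · Replication – each dose tested in triplicate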

CCCCOc1ccc(CN(O)C(=O)c2ccccc2)cc1
inhibition: inactive

CCCCOc1ccc(C(C)(C)C(=O)O)cc1
inhibition: inactive

CCCCOc1ccc(C(C)C(=O)OC)cc1 (stereo not drawn)
inhibition: inactive

CN(C)CCOc1ccc(CC(=O)O)cc1
inhibition: inactive

CCCCOc1ccc(C(C)C(=O)NO)cc1 (stereo not drawn)
IC50: 21.7 µM

CCC(C)Oc1ccc(CC(=O)NO)cc1 (stereo not drawn)
IC50: 27.7 µM

CCCCOc1ccc(CN(O)C(C)=O)cc1
inhibition: inactive

CCCCOc1ccc(C(C)(C)C(=O)NO)cc1
inhibition: inactive

CCCCOc1cccc(CC(=O)NO)c1
IC50: 29.1 µM

CCCOc1ccc(CC(=O)NO)cc1
IC50: 26.1 µM

CCCOc1ccc(CC(=O)O)cc1
inhibition: inactive

CCCCOc1ccc(C(C)C(=O)O)cc1 (stereo not drawn)
inhibition: inactive

CCCCOc1cccc(CC(=O)OC)c1
inhibition: inactive
